{"data": "Results gathered from unrelated publications", "PIK3CA C420R": "Phosphatidylinositol 4,5-bisphosphate 3-kinase catalytic subunit alpha isoform (PIK3CA, Homo sapiens, UniProt P42336, C420R)", "PIK3CA Q546K": "Phosphatidylinositol 4,5-bisphosphate 3-kinase catalytic subunit alpha isoform (PIK3CA, Homo sapiens, UniProt P42336, Q546K)", "PIK3CA H1047L": "Phosphatidylinositol 4,5-bisphosphate 3-kinase catalytic subunit alpha isoform (PIK3CA, Homo sapiens, UniProt P42336, H1047L)", "PIK3CA I800L": "Phosphatidylinositol 4,5-bisphosphate 3-kinase catalytic subunit alpha isoform (PIK3CA, Homo sapiens, UniProt P42336, I800L)", "PIK3CA E542K": "Phosphatidylinositol 4,5-bisphosphate 3-kinase catalytic subunit alpha isoform (PIK3CA, Homo sapiens, UniProt P42336, E542K)", "PIK3CA": "Phosphatidylinositol 4,5-bisphosphate 3-kinase catalytic subunit alpha isoform (PIK3CA, Homo sapiens, UniProt P42336)", "PIK3CA E545A": "Phosphatidylinositol 4,5-bisphosphate 3-kinase catalytic subunit alpha isoform (PIK3CA, Homo sapiens, UniProt P42336, E545A)", "PIK3CA H1047Y": "Phosphatidylinositol 4,5-bisphosphate 3-kinase catalytic subunit alpha isoform (PIK3CA, Homo sapiens, UniProt P42336, H1047Y)"}
{"SMILES": "COc1ncc2cc3ccccc3nc2c1C#N", "target": "PIK3CA C420R", "observed": "cell-free assay", "method": "competition with immobilised ligand", "concentration": "5 µM", "remaining binding [%]": 78}
{"SMILES": "O=C(c1ccc(Nc2nccc(-c3cc4ccccc4s3)n2)cc1)N1CCC(N2CCCC2)CC1", "target": "PIK3CA Q546K", "observed": "binding", "method": "competition with immobilised ligand", "concentration": "1 µM", "remaining binding [%]": 100}
{"SMILES": "CCN1CCN(Cc2ccc(C(=O)Nc3ccc(C)c(Oc4ccc5c(c4)CC(=O)N5)c3)cc2C(F)(F)F)CC1", "target": "PIK3CA H1047L", "observed": "binding", "method": "competition with immobilised ligand", "concentration": "1 µM", "remaining binding [%]": 100}
{"SMILES": "CN(CCCC(F)(F)F)c1nccc(-c2cnn3ncccc23)n1", "target": "PIK3CA C420R", "observed": "binding", "concentration": "1 µM", "remaining binding [%]": 100}
{"SMILES": "O=C(Nc1c[nH]nc1C(=O)NC1CCNCC1)c1cc(F)cc(F)c1", "target": "Phosphatidylinositol 4,5-bisphosphate 3-kinase catalytic subunit alpha isoform (PIK3CA, Homo sapiens, UniProt P42336, M1043I)", "observed": "binding", "method": "competition with immobilised ligand", "concentration": "1 µM", "remaining binding [%]": 100}
{"SMILES": "CN(C(=O)c1ccccc1)c1cc(N(C)c2ccc3c(c2)CCc2ccc(C(=O)NCCN4CCOCC4)cc2C3=O)ccc1F", "target": "PIK3CA I800L", "observed": "cell-free assay", "method": "competition with immobilised ligand", "concentration": "1 µM", "remaining binding [%]": 62}
{"SMILES": "C=CC(=O)N1CCC(C(=O)NCC(=O)N2CCN(c3nc(-c4cnc(N)nc4C(F)F)nc(N4CCOCC4)n3)CC2)CC1", "target": "PIK3CA C420R", "observed": "binding", "method": "competition with immobilised ligand", "concentration": "1 µM", "remaining binding [%]": 0.6}
{"SMILES": "Cc1cnn2ncc(-c3ccnc(N(C)C)n3)c2c1", "target": "PIK3CA E542K", "observed": "binding", "concentration": "1 µM", "remaining binding [%]": 79}
{"SMILES": "COc1cnc(Nc2cccc(S(N)(=O)=O)c2)nc1N1CCN(c2ccccc2)C(=O)C1", "target": "PIK3CA C420R", "observed": "binding", "method": "competition with immobilised ligand", "concentration": "1 µM", "remaining binding [%]": 95}
{"SMILES": "C[C@@H]1CN(c2cc(-c3n[nH]c4ccc(OC5(C)CC5)cc34)ncn2)C[C@H](C)O1", "target": "PIK3CA C420R", "observed": "cell-free assay", "method": "competition with immobilised ligand", "concentration": "0.1 µM", "remaining binding [%]": 72}
{"SMILES": "CC1CCCN1c1nccc(-c2cnn3ncccc23)n1 (centres unmarked)", "target": "PIK3CA I800L", "observed": "binding", "concentration": "1 µM", "remaining binding [%]": 88}
{"SMILES": "Cc1cnc(Nc2ccc(C(=O)N3CCC(N4CCCC4)CC3)cc2)nc1-c1cc2ccccc2s1", "target": "PIK3CA", "observed": "binding", "method": "competition with immobilised ligand", "concentration": "1 µM", "remaining binding [%]": 97}
{"SMILES": "CN(C)c1ncc(F)c(-c2cnn3ncccc23)n1", "target": "PIK3CA", "observed": "binding", "concentration": "1 µM", "remaining binding [%]": 77}
{"SMILES": "O=C(NCC1CCOCC1)c1n[nH]cc1NC(=O)c1c(F)cccc1F", "target": "PIK3CA C420R", "observed": "binding", "method": "competition with immobilised ligand", "concentration": "1 µM", "remaining binding [%]": 100}
{"SMILES": "O=C(c1ccc(Nc2ncc(Cl)c(-c3ccc(Cl)s3)n2)cc1)N1CCC(N2CCCC2)CC1", "target": "PIK3CA E545A", "observed": "binding", "method": "competition with immobilised ligand", "concentration": "1 µM", "remaining binding [%]": 100}
{"SMILES": "N[C@@H]1CCN(c2nccc(-c3cnn4ncccc34)n2)C1", "target": "PIK3CA", "observed": "binding", "concentration": "1 µM", "remaining binding [%]": 100}
{"SMILES": "Nc1ncc2c(n1)-c1c([nH]c3ccc(C#CC4CC4)cc13)CCCC2", "target": "PIK3CA H1047Y", "observed": "binding", "method": "competition with immobilised ligand", "concentration": "1 µM", "remaining binding [%]": 75}
{"SMILES": "CNC(=O)[C@@H]1CC[C@@H](n2c(-c3ccc4cnccc4c3)nc3ccc(C(=O)NCc4cccc(C(N)=O)c4)cc32)C1", "target": "PIK3CA Q546K", "observed": "binding", "method": "competition with immobilised ligand", "concentration": "1 µM", "remaining binding [%]": 100}
{"SMILES": "O=c1nc(-c2ccccn2)sc2ccccc12", "target": "PIK3CA E545A", "observed": "cell-free assay", "method": "competition with immobilised ligand", "concentration": "1 µM", "remaining binding [%]": 92}
{"SMILES": "CN1CCN(c2ccc(Nc3nccc(-c4cccc([N+](=O)[O-])c4)n3)cc2C(F)(F)F)CC1", "target": "PIK3CA H1047L", "observed": "binding", "concentration": "10 µM", "remaining binding [%]": 4.8}
{"SMILES": "O=C(Nc1cnc(Oc2ccc(F)cc2)nc1)N1CCc2ncccc2[C@@H]1c1ccc(F)cc1", "target": "PIK3CA H1047Y", "observed": "cell-free assay", "method": "competition with immobilised ligand", "concentration": "1 µM", "remaining binding [%]": 100}
{"SMILES": "COc1cnc(Nc2cccc(S(N)(=O)=O)c2)nc1N1CCN(c2ccccc2)CC1", "target": "PIK3CA H1047Y", "observed": "binding", "method": "competition with immobilised ligand", "concentration": "1 µM", "remaining binding [%]": 74}
{"SMILES": "O=C(NS(=O)(=O)c1ccc(NCC2CCOCC2)c([N+](=O)[O-])c1)c1ccc(N2CCN(Cc3ccc(C(F)(F)F)cc3-c3ccc(Cl)cc3)CC2)cc1Oc1cnc2[nH]ccc2c1", "target": "PIK3CA", "observed": "cell-free assay", "method": "competition with immobilised ligand", "concentration": "1 µM", "remaining binding [%]": 69}
{"SMILES": "C[C@@H](c1ccc(-n2cnc3c(N)ncnc32)cc1)N1CCc2nn(C)c(Cc3ccccc3)c2C1=O", "target": "PIK3CA", "observed": "binding", "method": "competition with immobilised ligand", "concentration": "0.1 µM", "remaining binding [%]": 82}
{"SMILES": "O=C(NCCCN1CCOCC1)c1ccc(Nc2nccc(-c3cc4ccccc4s3)n2)cc1", "target": "PIK3CA E542K", "observed": "binding", "method": "competition with immobilised ligand", "concentration": "1 µM", "remaining binding [%]": 41}
{"SMILES": "c1cncc(-c2cccc(Nc3nccc(NC4CCCCC4)n3)c2)c1", "target": "PIK3CA H1047L", "observed": "binding", "method": "competition with immobilised ligand", "concentration": "10 µM", "remaining binding [%]": 100}
{"SMILES": "CN(C)C(=O)Cn1cc(-c2nc([C@@](C)(c3ccc(-c4cnc(N)nc4)cc3)C3CC3)no2)cn1", "target": "PIK3CA E542K", "observed": "cell-free assay", "method": "competition with immobilised ligand", "concentration": "1 µM", "remaining binding [%]": 79}
{"SMILES": "O=C(NCCCN1CCOCC1)c1ccc(Nc2ncc(Cl)c(-c3ccc(Cl)s3)n2)cc1", "target": "PIK3CA C420R", "observed": "binding", "method": "competition with immobilised ligand", "concentration": "1 µM", "remaining binding [%]": 100}
{"SMILES": "CN(c1nccc(-c2cnn3ncccc23)n1)C1CC1", "target": "PIK3CA E542K", "observed": "binding", "concentration": "1 µM", "remaining binding [%]": 56}
{"SMILES": "CCOCCn1cc(C(=O)Nc2ccc(-n3nc(-c4cccnc4)cc3C(F)(F)F)cn2)ccc1=O", "target": "Phosphatidylinositol 4,5-bisphosphate 3-kinase catalytic subunit alpha isoform (PIK3CA, Homo sapiens, UniProt P42336, E545K)", "observed": "cell-free assay", "method": "competition with immobilised ligand", "concentration": "1 µM", "remaining binding [%]": 96}
{"SMILES": "CN(C)c1nccc(-c2cnc3ncccn23)n1", "target": "PIK3CA", "observed": "binding", "concentration": "1 µM", "remaining binding [%]": 71}
{"SMILES": "O=C(NCc1ncc(C(F)(F)F)cc1Cl)c1ccc2c(c1)C1(CCS(=O)(=O)CC1)[C@@H](C1CC1)N2S(=O)(=O)c1ccc(F)cc1", "target": "PIK3CA Q546K", "observed": "cell-free assay", "method": "competition with immobilised ligand", "concentration": "1 µM", "remaining binding [%]": 72}
